As usually defined, the IC50 is the midpoint of a concentration-inhibition curve.

Active and inactive are the calls of the source. The rule behind the calls is not given here.

The test system of one data set is SW-620. The data set can be described thus: Cytotoxicity against human SW620 cells after 72 hrs by trypan blue exclusion assay. Format: functional, cell-based. The essentials: (§1)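 Cells were exposed for 72 h to the test agent at increasing concentrations from 10 nM to 20 μM, at 37 °C in humidified 5% CO2. Cells were scraped and resuspended in 0.25% w/v trypan blue in PBS, and dead cells were counted under a light microscope in a Malassez chamber. IC50 is the concentration giving 50% cytotoxicity. Values are mean ± SE of three independent experiments, each run in duplicate.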

The test system of data set [1] is U-937. The data set can be described thus: Cytotoxicity against human U937 cells after 72 hrs by trypan blue exclusion assay. It counts as functional, cell-based. The essentials:
as §1

The subject of data set [2] is P19. The data set can be described thus: Induction of dendrite out growth in IL-4/GMCSF-stimulated mouse P19 cells assessed as dendrite length at 100 nM after 48 hrs by light microscopy. Format: functional.
In data set [3] the test system is SK-N-SH. In words: Cytotoxicity against human SK-N-SH cells after 72 hrs by trypan blue exclusion assay. It counts as functional, cell-based. The essentials: as §1
For the next data set, the system named is A549. In words: Cytotoxicity against human A549 cells after 72 hrs by trypan blue exclusion assay. Format: functional, cell-based. The essentials: as §1
The subject of another data set is HCT-8. The data set can be described thus: Cytotoxicity against human HCT8 cells after 72 hrs by trypan blue exclusion assay. It counts as functional, cell-based. The procedure, abridged: as §1
A further data set relates to TS/A. The data set can be described thus: Cytotoxicity against mouse TSA cells after 72 hrs by trypan blue exclusion assay. Format: functional, cell-based. The procedure, abridged:
as §1

The next data set deals with B16-F10. In words: Cytotoxicity against mouse B16F10 cells after 72 hrs by trypan blue exclusion assay. Format: functional, cell-based. The essentials: as §1
Data set [4] has as its system SH-SY5Y. The data set can be described thus: Cytotoxicity against human SH-SY5Y cells after 72 hrs by trypan blue exclusion assay. It counts as functional, cell-based. The essentials:
as §1

Another data set concerns SK-MEL-28. The data set can be described thus: Cytotoxicity against human SK-MEL-28 cells after 72 hrs by trypan blue exclusion assay. Format: functional, cell-based. The essentials:
as §1

For data set [5], the system named is P19. In words: Cytotoxicity against mouse P19 cells after 3 days by trypan blue exclusion assay. It counts as functional, cell-based. The procedure, abridged: (§2)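 U937 and P19 cells treated with compound. Cell death scored by trypan blue exclusion, with cells scraped, suspended in 0.25% w/v trypan blue in PBS and counted in a Malassez cell. IC50 is the concentration giving 50% cytotoxicity.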

In a further data set the test system is NB-4. The data set can be described thus: Cytotoxicity against human NB4 cells after 72 hrs by trypan blue exclusion assay. It counts as functional, cell-based. The essentials: as §1
Another data set deals with KG-1. The data set can be described thus: Cytotoxicity against human KG1 cells after 72 hrs by trypan blue exclusion assay. It counts as functional, cell-based. The essentials: as §1
The subject of data set [6] is U-87MG ATCC. In words: Cytotoxicity against human U87 cells after 72 hrs by trypan blue exclusion assay. Format: functional, cell-based. The essentials:
as §1

In data set [7] the test system is MCF7. The data set can be described thus: Cytotoxicity against human MCF7 cells after 72 hrs by trypan blue exclusion assay. It counts as functional, cell-based. The procedure, abridged:
as §1

In data set [8] the test system is U-937. In words: Induction of dendrite out growth in IL-4/GMCSF-stimulated human U937 cells assessed as dendrite length at 100 nM after 48 hrs by light microscopy. It counts as functional. The procedure, abridged:
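U937 cells at 1.1 × 10⁶ cells/mL were primed with 10 ng/mL PMA for 48 h in RPMI with 10% heat-inactivated serum. Adherent cells were then given 100 ng/mL IL-4 plus 100 ng/mL GM-CSF or 100 nM compound for 48 h. Dendrite length scored by light microscopy, from none to over 100 μm with a contact network.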

Data set [9] concerns N2a. In words: Cytotoxicity against mouse Neuro2a cells after 72 hrs by trypan blue exclusion assay. Format: functional, cell-based. The procedure, abridged: as §1
Data set [10] deals with U-937. The data set can be described thus: Cytotoxicity against human U937 cells after 3 days by trypan blue exclusion assay. Format: functional, cell-based. The procedure, abridged:
as §2

The subject of data set [11] is P19. In words: Cytotoxicity against mouse P19 cells after 72 hrs by trypan blue exclusion assay. It counts as functional, cell-based. The procedure, abridged:
as §1

The test system of data set [12] is SK-N-SH. In words: Induction of neurite outgrowth in human SK-N-SH cells at 2 to 5 uM after 48 hrs by crystal violet staining. It counts as functional, cell-based.
Data set [13] deals with N2a. The data set can be described thus: Induction of neurite outgrowth in mouse Neuro2a cells at 2 to 5 uM after 48 hrs by crystal violet staining. It counts as functional, cell-based.
Data set [14] deals with U-87MG ATCC. In words: Induction of neurite outgrowth in human U87 cells at 2 to 5 uM after 48 hrs by crystal violet staining. It counts as functional, cell-based.
Data set [15] has as its system SH-SY5Y. In words: Induction of neurite outgrowth in human SH-SY5Y cells at 2 to 5 uM after 48 hrs by crystal violet staining. Format: functional, cell-based.
Data set [16] concerns P19. In words: Induction of neurite outgrowth in mouse P19 cells at 2 to 5 uM after 48 hrs by crystal violet staining. Format: functional, cell-based.
For data set [17], the system named is MCF7. In words: Induction of human MCF7 cell differentiation assessed as milk fat accumulation in intracytoplasmic vesicle at 5 uM after 48 hrs by Bligh and Dyer method. It counts as functional, cell-based. The essentials: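 MCF-7 cells (5 million) exposed to vehicle or compound for 48 h, washed three times in PBS. Lipids extracted by the Bligh and Dyer method and triglycerides quantified.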

Data set [18] relates to MCF7. The data set can be described thus: Induction of human MCF7 cell differentiation assessed as stimulation of milk fat globulin expression at 5 uM after 48 hrs by immunocytochemistry. Format: functional, cell-based.
Data set [19] has as its system MCF7. The data set can be described thus: Induction of human MCF7 cell differentiation assessed as lipid accumulation in intracytoplasmic vesicle at 5 uM after 48 hrs by oil red O staining-based light microscopy. It counts as functional. The procedure, abridged: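 MCF-7 cells on glass coverslips treated with drug, fixed in 3.7% paraformaldehyde for 1 h at room temperature, and stained with oil red O in 60% isopropanol with hematoxylin counterstain. Dye extracted with isopropanol and read at 510 nm, with control subtracted and the value normalized to SYBR green DNA stain.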

The species entered for a further data set is Homo sapiens. The data set can be described thus: Plasma concentration healthy human. It counts as ADME, organism-based. The following applies: in vivo.
The subject of data set [20] is P19. In words: Induction of neurite outgrowth in mouse P19 cells at 40 to 60 uM after 48 hrs by crystal violet staining. Format: functional, cell-based.
Data set [21] has as its system N2a. The data set can be described thus: Induction of neurite outgrowth in mouse Neuro2a cells at 40 to 60 uM after 48 hrs by crystal violet staining. It counts as functional, cell-based.
For data set [22], the system named is SH-SY5Y. The data set can be described thus: Induction of neurite outgrowth in human SH-SY5Y cells at 40 to 60 uM after 48 hrs by crystal violet staining. Format: functional, cell-based.
Data set [23] concerns SK-N-SH. In words: Induction of neurite outgrowth in human SK-N-SH cells at 40 to 60 uM after 48 hrs by crystal violet staining. Format: functional, cell-based.
Data set [24] relates to U-87MG ATCC. The data set can be described thus: Induction of neurite outgrowth in human U87 cells at 40 to 60 uM after 48 hrs by crystal violet staining. It counts as functional, cell-based.

With `CC(C)CCC[C@@H](C)[C@H]1CC[C@H]2[C@@H]3C[C@@H](n4cnc(CCN)c4)[C@@]4(O)C[C@@H](O)CC[C@]4(C)[C@H]3CC[C@]12C`, the outcome in the data set on SW-620, in the data set with U-937 [1], with SK-N-SH [3], in the data set on A549, in the data set with HCT-8 and in the data set on TS/A was inactive. In addition, the outcome in the data set with B16-F10, with SH-SY5Y [4], in the data set with SK-MEL-28, with NB-4, in the data set with KG-1 and with U-87MG ATCC [6] was inactive. The result in the data set with MCF7 [7], in the data set with N2a [9] and with P19 [11] was inactive. The Activity in the data set on P19 [2] and with U-937 [8] was <5 um throughout. In addition, the IC50 with P19 [5] (Mus musculus, P19, 72 h, read-out: IC50) turned out to be 8.9 µM; in the data set with U-937 [10] (Homo sapiens, U-937, 72 h, read-out: IC50) it was 7.7 µM.
With `CC1=C(/C=C/C(C)=C/C=C/C(C)=C/C(=O)O)C(C)(C)CCC1` [TRETINOIN], the result in the data set with P19 [2] and with U-937 [8] was inactive. Besides, the outcome with SK-N-SH [12], in the data set on N2a [13], in the data set with U-87MG ATCC [14], in the data set on SH-SY5Y [15] and in the data set on P19 [16] was Active. For the same compound, the half-maximal inhibitory concentration (IC50) result in the data set with P19 [5] (p19) and in the data set with U-937 [10] (u-937) was “Not Active” in each case.
For the compound `CC/C(=C(\c1ccccc1)c1ccc(OCCN(C)C)cc1)c1ccccc1`, the outcome with MCF7 [17], in the data set with MCF7 [18] and in the data set on MCF7 [19] was Active.
`CC(C)CCC[C@@H](C)[C@H]1CC[C@H]2[C@@H]3C[C@@H]4O[C@@]45C[C@@H](O)CC[C@]5(C)[C@H]3CC[C@]12C`: the result in the data set with P19 [2] and in the data set on U-937 [8] was inactive. Besides, the concentration in the data set filed under Homo sapiens amounted to 1 nM. In addition, the IC50 result with P19 [5] (p19) and in the data set with U-937 [10] (u-937) was “Not Active” in each case.
For the compound `CC/C=C\C/C=C\C/C=C\C/C=C\C/C=C\C/C=C\CCC(=O)O`, the result in the data set on P19 [20], in the data set on N2a [21], with SH-SY5Y [22], in the data set on SK-N-SH [23] and with U-87MG ATCC [24] was Active.
As to `CC(C)CCC[C@@H](C)[C@H]1CC[C@H]2[C@@H]3C[C@H]4O[C@]45C[C@@H](O)CC[C@]5(C)[C@H]3CC[C@]12C`, the result in the data set with P19 [2] and in the data set on U-937 [8] was inactive. The concentration in the data set filed under Homo sapiens came to 1 nM. For the same compound, the IC50 result in the data set on P19 [5] (p19) and with U-937 [10] (u-937) was “Not Active” throughout.

The record behind these values is ChEMBL document CHEMBL1156107, “Synthesis of new alkylaminooxysterols with potent cell differentiating activities: identification of leads for the treatment of cancer and neurodegenerative diseases” (J Med Chem, 2009).
